Measurements of several laboratories.
Protocols differ between the studies behind these lines.
CDK1 with cyclin B: Cyclin-dependent kinase 1, with cyclin B (CDK1, Homo sapiens, UniProt P06493)
CDK1: Cyclin-dependent kinase 1 (CDK1, Homo sapiens, UniProt P06493)
CDK1 with cyclin A: Cyclin-dependent kinase 1, with cyclin A (CDK1, Homo sapiens, UniProt P06493)

Compound | target | observed | mode | method | concentration | measurement | value
O=C1Nc2ccc(Cl)cc2C1=Cc1cc(Cl)c(O)c(Cl)c1 | CDK1 with cyclin B | cell-free assay | – | – | 0.5 µM | remaining signal | 96.3%
CCN(CC)CCNC(=O)c1c(C)[nH]c(/C=C2\C(=O)Nc3ccc(F)cc32)c1C | CDK1 with cyclin B | enzyme activity | inhibitor | – | 0.3 µM | inhibition | 2%
CC(C)(C)c1nc2c(s1)c1nc(N)ncc1c1ccc(NS(=O)(=O)c3c(F)cccc3F)c(F)c12 | Cyclin-dependent kinase 1, with cyclin B1 (CDK1, Homo sapiens, UniProt P06493) | enzyme activity | inhibitor | radiometric | 1 µM | remaining activity | 89%
CNCc1ccc(-c2cc(-c3nc(-c4ccc(S(=O)(=O)C(C)C)cc4)cnc3N)on2)cc1 | CDK1 with cyclin B | enzyme activity | inhibitor | – | 2 µM | inhibition | 6%
CC(C)(O)[C@H]1CC[C@H](Nc2ccc3ncc(-c4cccc(C(F)(F)F)c4)n3n2)CC1 | CDK1 with cyclin B | enzyme activity | inhibitor | – | 1 µM | remaining activity | 66.9%
COc1cc2ncnc(Nc3ccc(Oc4ccccc4)c(C)c3C)c2cc1OC | CDK1 with cyclin B | enzyme activity | inhibitor | – | 1 µM | inhibition | 3%
CN1CC(Oc2cnc(C#N)cc2-c2ccn3nc(NC(=O)C4CC4)cc3c2)C1 | CDK1 with cyclin B | enzyme activity | inhibitor | – | 1 µM | inhibition | -8%
c1ccc(CNc2nc(N3CCOc4ccccc43)nc3c2CCCC3)cc1 | CDK1 | target engagement in cells | inhibitor | chemoproteomics | 20 mM | inhibition | -6.5%
O=Nc1c(-c2c(O)[nH]c3ccccc23)[nH]c2ccccc12 | CDK1 with cyclin B | cell-free assay | – | – | 0.5 µM | remaining signal | 68.7%
Cc1cc(NC(=O)c2cccc3cc(-c4cccc5[nH]nc(N)c45)ccc23)ccc1F | CDK1 with cyclin B | enzyme activity | inhibitor | – | 0.1 µM | activity vs control | 95%
Nc1nc(Nc2ccc(S(N)(=O)=O)cc2)nn1C(=O)c1c(F)cccc1F | CDK1 with cyclin A | cell-free assay | – | – | 0.5 µM | remaining signal | 10.3%
C=CC(=O)Nc1cc(Nc2nccc(Nc3cc(Cl)c(F)cc3C(C)(C)O)n2)c(OC)cc1N1CC[C@@H](N(C)C)C1 | CDK1 with cyclin B | enzyme activity | inhibitor | – | 1 µM | inhibition | -13%
Cc1ccc(Nc2nccc(N(C)c3ccc4c(C)n(C)nc4c3)n2)cc1S(N)(=O)=O | CDK1 with cyclin B | enzyme activity | inhibitor | – | 0.3 µM | inhibition | 14%
Cc1sc(C(=O)NC2COC2)cc1-n1cc(NC(=O)Nc2c(F)cccc2Cl)cn1 | CDK1 with cyclin B | enzyme activity | inhibitor | – | 10 µM | remaining activity | 92.7%
O=C1NC(=O)c2c1c1c3ccccc3[nH]c1n1cncc21 | CDK1 with cyclin A | cell-free assay | – | – | 0.5 µM | remaining signal | 94.8%
Cc1ccc(NC(=O)c2ccc(C)c(C(F)(F)F)c2)cc1C#Cc1nn(C2CCC(O)CC2)c2ncnc(N)c12 (stereo not drawn) | CDK1 with cyclin B | cell-free assay | – | – | 10 µM | remaining signal | 104%
O=C1NC(=O)c2cc(Nc3ccc(F)cc3)c(Nc3ccc(F)cc3)cc21 | CDK1 with cyclin B | cell-free assay | – | – | 0.5 µM | remaining signal | 103%
CNC(=O)c1cc(Oc2ccc(NC(=O)Nc3ccc(Cl)c(C(F)(F)F)c3)cc2)ccn1 | CDK1 with cyclin B | enzyme activity | inhibitor | – | 0.3 µM | inhibition | -5%
N#CCCc1ccc2c(c1)-c1[nH]c3ccc([N+](=O)[O-])cc3c1CC(=O)N2 | CDK1 with cyclin B | cell-free assay | – | – | 0.5 µM | remaining signal | 9.89%
CCCS(=O)(=O)Nc1ccc(F)c(C(=O)c2c[nH]c3ncc(-c4ccc(Cl)cc4)cc23)c1F | CDK1 with cyclin B | enzyme activity | inhibitor | – | 1 µM | inhibition | < 10%
CC(C)n1cnc2c(Nc3cccc(Cl)c3)nc(NCCO)nc21 | CDK1 with cyclin B | cell-free assay | – | – | 0.5 µM | remaining signal | 46.6%
O=C(Nc1cnn(-c2csc(C(=O)NC3COC3)c2)c1)Nc1ccccc1Cl | CDK1 with cyclin B | enzyme activity | inhibitor | – | 5 µM | remaining activity | 92.6%
CSc1nc(C)c(-c2ccnc(Nc3ccc(N4CCOCC4)cc3)c2)[nH]1 | CDK1 | enzyme activity | inhibitor | – | 10 µM | inhibition | 62%
Cc1ccc(-n2nc(C(C)(C)C)cc2NC(=O)Nc2ccc(OCCN3CCOCC3)c3ccccc23)cc1 | CDK1 with cyclin B | enzyme activity | inhibitor | – | 10 µM | inhibition | -6%
O=C(Nc1cnn(-c2csc(C(=O)NC3COC3)c2)c1)Nc1c(F)cccc1Cl | CDK1 with cyclin B | enzyme activity | inhibitor | – | 5 µM | remaining activity | 105%
CC(C)(C)c1nc(-c2cccc(NS(=O)(=O)c3c(F)cccc3F)c2F)c(-c2ccnc(N)n2)s1 | Cyclin-dependent kinase 1, with cyclin A2 (CDK1, Homo sapiens, UniProt P06493) | enzyme activity | inhibitor | radiometric | 1 µM | remaining activity | 84%
CC(C)[C@H](CO)Nc1nc(Nc2cccc(Cl)c2)c2ncn(C(C)C)c2n1 | CDK1 with cyclin A | cell-free assay | – | – | 0.5 µM | remaining signal | 31.7%
